Broadly, the MIC is the lowest concentration that inhibits growth of the organism.

This note sets out measurements from ChEMBL document CHEMBL4680121, “Development of (4-methoxyphenyl)-1H-tetrazol-5-amine regioisomers as a new class of selective antitubercular agents” (Eur J Med Chem, 2020).

The subject of data set [1] is Mycobacterium tuberculosis. The experiment in a line: Antitubercular activity against Mycobacterium tuberculosis Spec.192 assessed as streptomycin MIC incubated for 14 days in presence of streptomycin by MABA method. The class given is functional. The following applies: Mycobacterium tuberculosis, 192, 336 h; time 14 day. In short, it runs like this:
(§1)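 In Middlebrook 7H9 with 10% OADC, the reference drug (INH, RMP, SM or EMB) at 1 to 1/32 of its MIC alone was mixed with the test derivative fixed at 1/2 its MIC. 4 ml samples were inoculated with McFarland 1 suspension and incubated 14 days at 37 °C. MIC is the lowest drug concentration in combination that inhibited growth.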
(In general: The colour change of resazurin is a common sign of viable cells or microbes.)

The test system of data set [2] is Mycobacterium tuberculosis. The experiment in a line: Antitubercular activity against Mycobacterium tuberculosis H37Rv ATCC 25618 assessed as fractional inhibitory concentration index incubated for 14 days in presence of 1/2 x MIC streptomycin by MABA method. Type of data set: functional. As to conditions: time 14 day. The method, boiled down:
(§2)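 Interaction analysis in Middlebrook 7H9 with 10% OADC. Combination MICs came from mixing the derivative (1 to 1/32 MIC) with the reference drug at 1/2 MIC, and the reverse, after 14 days at 37 °C with McFarland 1 inoculum. FICI was calculated from the combination MIC values and the MICs alone.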

The test system of data set [3] is Mycobacterium tuberculosis. The experiment in a line: Antitubercular activity against Mycobacterium tuberculosis Spec.192 assessed as ethambutol MIC incubated for 14 days in presence of ethambutol by MABA method. Type of data set: functional. The following applies: Mycobacterium tuberculosis, 192, 336 h; time 14 day. In short, it runs like this: as §1
Data set [4] deals with Mycobacterium tuberculosis. The data set is described as follows: Antitubercular activity against Mycobacterium tuberculosis H37Rv ATCC 25618 assessed as rifampicin MIC incubated for 14 days in presence of rifampicin by MABA method. The class given is functional. The following applies: H37Rv ATCC 25618, 336 h, time 14 day. The method, boiled down: as §1
Data set [5] relates to Pseudomonas aeruginosa. The data set is described as follows: Antibacterial activity against Pseudomonas aeruginosa PAO1 assessed as bacterial growth inhibition measured after 18 hrs by two-fold serial microdilution method. The class given is functional. The method, boiled down: (§3)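 Two-fold serial broth microdilution in MH II medium following modified CLSI procedures. Compounds were dissolved in DMSO and diluted in medium to at most 1% solvent, tested from 0.03125 to 512 μg/ml. Final inoculum 10^6 CFU/ml. MIC was taken as the lowest concentration with no visible growth after 18 h at 35 °C.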
Background: In broth dilution the organism is exposed to a series of concentrations in liquid medium.

Data set [6] deals with Mycobacterium tuberculosis. The experiment in a line: Antitubercular activity against Mycobacterium tuberculosis H37Rv ATCC 25618 assessed as reduction in bacterial growth incubated for 14 days in presence of 1/2 x MIC ethambutol by MABA method. The following applies: H37Rv ATCC 25618, 336 h, time 14 day. Type of data set: functional. The method, boiled down: (§4)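 Checkerboard-type combination in Middlebrook 7H9 with 10% OADC. The test derivative at 1 to 1/32 of its MIC alone was mixed with the reference drug fixed at 1/2 its MIC. 4 ml samples were inoculated with McFarland 1 suspension and incubated 14 days at 37 °C. MIC is the lowest derivative concentration in combination that inhibited growth in liquid medium.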

The test system of data set [7] is Mycobacterium xenopi. The experiment in a line: Antibacterial activity against Mycobacterium xenopi assessed as inhibition of microbial growth incubated for 1 week by MABA method. The class given is functional. The following applies: 168 h, time 1 weeks. The method, boiled down:
(§5)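 Microplate Alamar Blue assay using two-fold serial microdilution in Middlebrook 7H9 broth with 10% OADC, compounds 0.125–512 µg/ml from DMSO stocks. Inoculum came from fresh LJ culture, was adjusted to McFarland 1 and diluted 1:20. Plates were incubated 1 week at 37 °C, Alamar blue was added and plates were re-incubated 24 h. MIC was the lowest concentration preventing the blue-to-pink change. Each plate carried growth and sterile controls.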

The subject of data set [8] is Mycobacterium tuberculosis. The experiment in a line: Antitubercular activity against Mycobacterium tuberculosis Spec.192 assessed as reduction in bacterial growth incubated for 14 days in presence of 1/2 x MIC ethambutol by MABA method. Type of data set: functional. As to conditions: Mycobacterium tuberculosis, 192, 336 h; time 14 day. In short, it runs like this: as §4

Data set [9] concerns Mycobacterium tuberculosis. The data set is described as follows: Antitubercular activity against Mycobacterium tuberculosis H37Rv ATCC 25618 assessed as isoniazid MIC incubated for 14 days in presence of isoniazid by MABA method. The class given is functional. The following applies: H37Rv ATCC 25618, 336 h, time 14 day. The method, boiled down: as §1
In data set [10] the test system is Mycobacterium intracellulare. The data set is described as follows: Antimycobacterial activity against Mycobacterium intracellulare assessed as inhibition of microbial growth incubated for 1 week by MABA method. As to conditions: 168 h, time 1 weeks. The class given is functional. In short, it runs like this: as §5
Data set [11] deals with Mycobacterium tuberculosis. The experiment in a line: Antitubercular activity against Mycobacterium tuberculosis H37Rv ATCC 25618 assessed as streptomycin MIC incubated for 14 days in presence of streptomycin by MABA method. The class given is functional. The following applies: H37Rv ATCC 25618, 336 h, time 14 day. The method, boiled down:
as §1

Data set [12] concerns Mycobacterium avium. The experiment in a line: Antimycobacterial activity against Mycobacterium avium assessed as inhibition of microbial growth incubated for 1 week by MABA method. As to conditions: 168 h, time 1 weeks. Type of data set: functional. In short, it runs like this: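 Microplate Alamar Blue assay in Middlebrook 7H9 broth with 10% OADC. Inoculum from fresh LJ culture was adjusted to McFarland 1 and diluted 1:20. DMSO stocks were two-fold serially diluted to final 0.125–512 µg/ml, with growth and sterile controls. Plates ran 1 week at 37 °C, then Alamar blue was added for 24 h. MIC is the lowest concentration preventing the blue-to-pink change.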

Data set [13] relates to Mycobacterium tuberculosis. The data set is described as follows: Antitubercular activity against Mycobacterium tuberculosis H37Rv ATCC 25618 assessed as reduction in bacterial growth incubated for 14 days in presence of 1/2 x MIC isoniazid by MABA method. The following applies: H37Rv ATCC 25618, 336 h, time 14 day. Type of data set: functional. The method, boiled down: as §4

The test system of data set [14] is A549. The data set is described as follows: Cytotoxicity against human A549 cells assessed as LDH release at 100 uM incubated for 72 hrs by LDH assay. Type of data set: cell-based. As to conditions: a549, 72 h. The method, boiled down:
(§6)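 LDH release measured with a kit after 72 h exposure to 100 μM compound. Cells were seeded at 1×10^4 per well in DMEM or EMEM with 2% FBS. Absorbance was read at 490 nm. Release (%) = (A sample − A low control)/(A high control − A low control) × 100, with the Triton X-100 (1%) control taken as 100% release. Values are mean ± SD of three independent experiments run in triplicate.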
(In general: LDH in the medium is a marker of cell lysis.)

In data set [15] the test system is Staphylococcus epidermidis. The data set is described as follows: Antibacterial activity against Staphylococcus epidermidis ATCC 1457 assessed as bacterial growth inhibition measured after 18 hrs by two-fold serial microdilution method. The class given is functional. The method, boiled down:
as §3

Data set [16] deals with Mycobacterium tuberculosis. The experiment in a line: Potentiation of streptomycin-induced antimycobacterial activity against Mycobacterium tuberculosis Spec.192 assessed as fold decrease in streptomycin MIC at 1/2X MIC incubated for 14 days in presence of streptomycin by MABA method. The following applies: time 14 day. Type of data set: functional. The method, boiled down:
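Combination assay in Middlebrook 7H9 broth with 10% OADC. The reference drug (INH, RMP, SM or EMB) was varied from 1 to 1/32 of its MIC, and the test derivative was fixed at 1/2 its own MIC. Single-agent MICs were determined first by MABA. Inoculum was 1 McFarland, with 14 days of incubation at 37 °C. The endpoint was the lowest reference-drug concentration that inhibited growth.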

In data set [17] the test system is Mycobacterium tuberculosis. The experiment in a line: Antitubercular activity against Mycobacterium tuberculosis Spec.192 assessed as fractional inhibitory concentration index in presence of 1/2 x MIC ethambutol incubated for 14 days by MABA method. The class given is functional. The following applies: time 14 day. In short, it runs like this:
as §2

Data set [18] has as its system Caco-2. The experiment in a line: Cytotoxicity against human Caco-2 cells assessed as LDH release at 100 uM incubated for 72 hrs by LDH assay. The class given is cell-based. As to conditions: caco-2, 72 h. In short, it runs like this: as §6
Data set [19] deals with Mycobacterium kansasii. The data set is described as follows: Antibacterial activity against Mycobacterium kansasii assessed as inhibition of microbial growth incubated for 1 week by MABA method. The class given is functional. As to conditions: 168 h, time 1 weeks. The method, boiled down:
as §5

Data set [20] relates to Mycobacterium tuberculosis. The experiment in a line: Antitubercular activity against Mycobacterium tuberculosis Spec.192 assessed as fractional inhibitory concentration index in presence of 1/2 x MIC isoniazid incubated for 14 days by MABA method. Type of data set: functional. As to conditions: time 14 day. In short, it runs like this: as §2
Data set [21] relates to Staphylococcus epidermidis. The data set is described as follows: Antibacterial activity against Staphylococcus epidermidis ATCC 35984/RP62A assessed as bacterial growth inhibition measured after 18 hrs by two-fold serial microdilution method. The class given is functional. The method, boiled down:
as §3

Data set [22] has as its system Staphylococcus aureus. The experiment in a line: Antibacterial activity against Staphylococcus aureus NCTC 4163 assessed as bacterial growth inhibition measured after 18 hrs by two-fold serial microdilution method. The class given is functional. In short, it runs like this: as §3
Data set [23] relates to Mycobacterium tuberculosis. The data set is described as follows: Antitubercular activity against Mycobacterium tuberculosis Spec.192 assessed as isoniazid MIC incubated for 14 days in presence of isoniazid by MABA method. The class given is functional. The following applies: Mycobacterium tuberculosis, 192, 336 h; time 14 day. The method, boiled down:
as §1

Where only a bound is given, the exact number is not on record here.

As for `COc1ccc(-n2nnnc2Nc2cccc(Br)c2)cc1`, the MIC in data set [1] was 0.25 µg/mL; in [3], 1 µg/mL; in data set [4] it was 0.25 µg/mL; in [5], greater than 256 µg/mL; in data set [6], 0.5 µg/mL; in data set [7] it was greater than 512 µg/mL. For the same compound, the MIC was 0.5 µg/mL in data set [8]; 0.5 µg/mL in [9]; 128 µg/mL in data set [10]; 0.25 µg/mL in [11]; 256 µg/mL in data set [12]; 0.25 µg/mL in [13]. The MIC is greater than 256 µg/mL in data set [15]; 512 µg/mL in data set [19]; greater than 256 µg/mL in data set [21]; greater than 256 µg/mL in data set [22]; 0.5 µg/mL in data set [23]. In addition, the entries for the “fractional inhibitory concentration index (FICI)” value in data set [2], in data set [17] and in data set [20] were 0.5, 0.75 and 4.125, respectively. Also, the results for the Activity entry in data set [14] and in [18] were “Non-Toxic” and less than 17%, respectively. Further, the “fold change (FC)” value in [16] came out at 2.
For `COc1ccc(-n2nnnc2Nc2ccc(Br)cc2)cc1`, the MIC in [1] was 0.25 µg/mL; in data set [3] it was 1 µg/mL; in data set [4] it was 0.25 µg/mL; in data set [5] it was greater than 256 µg/mL; in [6] it was 0.25 µg/mL; in data set [7], 256 µg/mL. The MIC in data set [8] turned out to be 0.25 µg/mL; in [9] it was 0.5 µg/mL; in [10], 128 µg/mL; in data set [11] it was 0.25 µg/mL; in data set [12] it was 512 µg/mL; in [13], 0.25 µg/mL. The MIC in [15] was greater than 256 µg/mL; in data set [19], 512 µg/mL; in data set [21], greater than 256 µg/mL; in data set [22], greater than 256 µg/mL; in data set [23] it was 0.5 µg/mL. In addition, the results for the “fractional inhibitory concentration index (FICI)” value in [2], in [17] and in [20] were 0.375, 0.625 and 4.125, respectively. Besides, the Activity result in data set [14] and in data set [18] was “Non-Toxic” throughout. The “fold change (FC)” value in [16] worked out at 4.
